Laboratory results as given in ChEMBL document CHEMBL3393046, “Conformationally-locked N-glycosides: exploiting long-range non-glycone interactions in the design of pharmacological chaperones for Gaucher disease” (Eur J Med Chem, 2015).
Active and inactive are the calls of the source. The rule behind the calls is not given here.

Key:
[1] = target: Beta-galactosidase (Escherichia coli K-12) (UniProt P00722); assay: Inhibition of Escherichia coli beta-galactosidase at 2 mM incubated for 10 to 30 mins using o-nitrophenyl beta-D-galactopyranoside substrate by spectrophotometry
Beta-galactosidase (Escherichia coli K-12), sequence (P00722 whole entry): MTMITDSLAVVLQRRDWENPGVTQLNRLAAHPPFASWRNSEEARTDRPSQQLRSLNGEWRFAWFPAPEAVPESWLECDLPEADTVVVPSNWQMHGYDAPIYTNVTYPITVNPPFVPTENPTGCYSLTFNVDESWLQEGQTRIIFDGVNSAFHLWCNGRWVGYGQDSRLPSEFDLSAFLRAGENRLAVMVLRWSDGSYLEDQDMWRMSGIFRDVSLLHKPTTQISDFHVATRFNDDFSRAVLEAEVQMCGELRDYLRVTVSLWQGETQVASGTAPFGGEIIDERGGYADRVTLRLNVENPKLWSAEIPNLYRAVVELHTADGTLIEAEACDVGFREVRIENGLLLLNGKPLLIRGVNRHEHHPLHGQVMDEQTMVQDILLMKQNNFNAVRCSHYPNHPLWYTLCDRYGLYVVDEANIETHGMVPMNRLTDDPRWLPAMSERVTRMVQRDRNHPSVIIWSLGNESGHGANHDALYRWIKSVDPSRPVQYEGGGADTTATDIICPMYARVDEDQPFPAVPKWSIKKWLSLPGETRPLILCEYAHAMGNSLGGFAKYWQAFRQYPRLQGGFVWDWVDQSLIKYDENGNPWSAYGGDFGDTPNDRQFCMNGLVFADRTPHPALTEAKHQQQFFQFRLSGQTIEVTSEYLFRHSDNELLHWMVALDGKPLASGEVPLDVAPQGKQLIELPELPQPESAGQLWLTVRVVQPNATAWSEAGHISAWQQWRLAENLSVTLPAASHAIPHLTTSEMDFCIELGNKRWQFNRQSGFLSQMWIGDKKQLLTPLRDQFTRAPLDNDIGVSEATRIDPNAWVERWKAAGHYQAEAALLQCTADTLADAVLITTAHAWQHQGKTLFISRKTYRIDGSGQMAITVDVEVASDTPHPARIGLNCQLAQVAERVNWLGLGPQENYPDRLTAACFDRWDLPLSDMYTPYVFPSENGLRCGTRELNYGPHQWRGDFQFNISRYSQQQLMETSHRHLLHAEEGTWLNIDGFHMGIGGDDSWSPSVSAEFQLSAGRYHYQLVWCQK
In short: (§1)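 Reaction started by adding enzyme to substrate, without or with various inhibitor concentrations, in phosphate or phosphate-citrate buffer (α/β-mannosidase, amyloglucosidase) at each enzyme's optimal pH. Incubation 10–30 min at 37 °C (55 °C for amyloglucosidase), timed for 10–20% conversion. Stopped with 1 M Na₂CO₃, or for trehalase by heating then GLC-Trinder. Absorbance 405 nm (trehalase 492 nm). Approximate Ki from fixed substrate near Km.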

[2] = target: T1, Lysosomal acid glucosylceramidase (Homo sapiens, UniProt P04062); assay: Inhibition of human beta-glucocerebrosidase at pH 5.0 by spectrophotometry
T1 sequence (P04062 whole entry): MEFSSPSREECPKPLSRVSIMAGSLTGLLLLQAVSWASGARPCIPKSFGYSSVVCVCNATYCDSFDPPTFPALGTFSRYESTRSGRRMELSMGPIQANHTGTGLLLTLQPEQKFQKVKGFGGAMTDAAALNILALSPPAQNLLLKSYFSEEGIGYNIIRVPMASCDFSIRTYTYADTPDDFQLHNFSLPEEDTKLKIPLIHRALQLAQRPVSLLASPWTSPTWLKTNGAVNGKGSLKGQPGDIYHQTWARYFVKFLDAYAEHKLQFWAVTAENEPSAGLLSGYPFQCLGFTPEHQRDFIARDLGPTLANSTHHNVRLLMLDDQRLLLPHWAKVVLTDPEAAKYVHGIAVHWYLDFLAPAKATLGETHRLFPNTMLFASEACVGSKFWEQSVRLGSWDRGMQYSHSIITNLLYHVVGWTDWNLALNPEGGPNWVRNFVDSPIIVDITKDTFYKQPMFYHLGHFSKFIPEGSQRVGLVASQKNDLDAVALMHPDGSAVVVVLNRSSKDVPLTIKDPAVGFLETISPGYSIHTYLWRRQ

Helix pomatia = assay: Inhibition of Helix pomatia beta-mannosidase at 2 mM incubated for 10 to 30 mins using substrate by spectrophotometry; in short: as §1
[3] = target: T1, Lysosomal acid glucosylceramidase; assay: Inhibition of human beta-glucocerebrosidase at pH 7.0 by spectrophotometry
[4] = target: Alpha-galactosidase (Coffea arabica) (UniProt Q42656); assay: Inhibition of green coffee alpha-galactosidase at 2 mM incubated for 10 to 30 mins using p-nitrophenyl alpha-D-glycopyranoside substrate by spectrophotometry; in short: as §1
Alpha-galactosidase (Coffea arabica), sequence (Q42656 16-378 limits assumed): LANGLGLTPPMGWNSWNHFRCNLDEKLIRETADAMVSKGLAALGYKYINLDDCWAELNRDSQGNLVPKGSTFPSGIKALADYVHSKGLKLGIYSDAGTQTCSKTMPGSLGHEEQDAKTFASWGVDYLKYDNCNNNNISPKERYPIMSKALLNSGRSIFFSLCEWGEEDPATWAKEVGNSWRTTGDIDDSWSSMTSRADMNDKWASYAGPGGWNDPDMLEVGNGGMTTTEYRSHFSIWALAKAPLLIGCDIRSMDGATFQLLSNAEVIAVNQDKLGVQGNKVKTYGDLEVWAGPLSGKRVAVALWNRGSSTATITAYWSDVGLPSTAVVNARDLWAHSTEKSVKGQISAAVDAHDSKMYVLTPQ

Saccharomyces cerevisiae = assay: Inhibition of yeast isomaltase at 2 mM incubated for 10 to 30 mins by spectrophotometry; in short: as §1
Penicillium decumbens = assay: Inhibition of Penicillium decumbens naringinase at 2 mM incubated for 10 to 30 mins using substrate by spectrophotometry; in short: as §1
[5] = target: T2, Uncharacterized protein (Sus scrofa) (UniProt I3LIR5); assay: Inhibition of pig kidney trehalase at 2 mM incubated for 10 to 30 mins using alpha,alpha'-trehalose substrate by spectrophotometry; in short: as §1
T2 sequence (whole entry): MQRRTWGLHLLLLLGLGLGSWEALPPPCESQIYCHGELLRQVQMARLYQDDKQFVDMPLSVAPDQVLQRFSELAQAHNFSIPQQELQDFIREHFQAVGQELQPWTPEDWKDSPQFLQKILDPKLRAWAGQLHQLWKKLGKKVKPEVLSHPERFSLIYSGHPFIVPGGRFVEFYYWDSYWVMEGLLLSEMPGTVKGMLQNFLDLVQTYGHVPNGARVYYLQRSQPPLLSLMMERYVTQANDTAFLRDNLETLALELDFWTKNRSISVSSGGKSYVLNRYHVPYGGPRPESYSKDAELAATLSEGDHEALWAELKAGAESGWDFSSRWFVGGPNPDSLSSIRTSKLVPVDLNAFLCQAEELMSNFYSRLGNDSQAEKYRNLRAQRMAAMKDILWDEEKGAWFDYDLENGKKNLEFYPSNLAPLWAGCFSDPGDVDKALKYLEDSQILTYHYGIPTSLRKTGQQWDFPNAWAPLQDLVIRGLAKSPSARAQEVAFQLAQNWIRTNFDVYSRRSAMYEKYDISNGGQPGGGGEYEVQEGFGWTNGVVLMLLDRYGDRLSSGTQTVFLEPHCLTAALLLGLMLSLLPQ

[6] = target: T3, Beta-galactosidase (Homo sapiens) (UniProt P16278); assay: Inhibition of beta-galactosidase (unknown origin) by spectrophotometry
T3 sequence (whole entry): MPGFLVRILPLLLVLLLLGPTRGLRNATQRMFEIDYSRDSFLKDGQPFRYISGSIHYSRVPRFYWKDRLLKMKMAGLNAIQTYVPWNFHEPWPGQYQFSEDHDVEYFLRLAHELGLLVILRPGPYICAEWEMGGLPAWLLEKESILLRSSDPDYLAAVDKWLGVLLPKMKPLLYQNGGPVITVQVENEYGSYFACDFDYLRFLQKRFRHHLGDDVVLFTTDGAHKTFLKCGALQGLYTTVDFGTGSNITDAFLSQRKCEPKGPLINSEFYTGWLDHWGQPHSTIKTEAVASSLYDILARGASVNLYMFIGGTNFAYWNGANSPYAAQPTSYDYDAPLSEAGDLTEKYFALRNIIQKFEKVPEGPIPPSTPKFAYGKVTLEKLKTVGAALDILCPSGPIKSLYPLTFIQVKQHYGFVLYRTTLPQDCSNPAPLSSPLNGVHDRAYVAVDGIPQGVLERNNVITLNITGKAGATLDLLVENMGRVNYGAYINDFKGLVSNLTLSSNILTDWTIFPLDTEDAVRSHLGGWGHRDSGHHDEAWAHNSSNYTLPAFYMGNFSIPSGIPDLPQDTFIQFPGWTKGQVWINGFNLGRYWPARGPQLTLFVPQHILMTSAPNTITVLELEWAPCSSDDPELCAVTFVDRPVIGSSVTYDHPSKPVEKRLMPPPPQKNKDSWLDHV

Aspergillus niger = assay: Inhibition of Aspergillus niger amyloglucosidase at 2 mM incubated for 10 to 30 mins by spectrophotometry; in short: as §1
[7] = target: Lysosomal alpha-glucosidase (Homo sapiens) (UniProt P10253); assay: Inhibition of alpha-glucosidase (unknown origin) by spectrophotometry
Prunus dulcis = assay: Inhibition of almonds beta-glucosidase at 2 mM incubated for 10 to 30 mins using p-nitrophenyl beta-D-glycopyranoside substrate by spectrophotometry; in short: as §1
Homo sapiens = species on record: Homo sapiens; assay: Inhibition of alpha-galactosidase (unknown origin) by spectrophotometry
Saccharomyces bayanus = assay: Inhibition of yeast alpha-glucosidase at 2 mM incubated for 10 to 30 mins using p-nitrophenyl alpha-D-glycopyranoside substrate by spectrophotometry; in short: as §1

OCCCCCCCCCCCCCCCCSC1=N[C@H]2O[C@H](CO)[C@H](O)[C@H](O)[C@H]2O1
inhibition [1]: inactive
IC50 [2]: Not Active
inhibition (Helix pomatia): inactive
IC50 [3]: Not Active
inhibition [4]: inactive
inhibition (Saccharomyces cerevisiae): inactive
inhibition (Penicillium decumbens): inactive
inhibition [5]: inactive
inhibition [6]: inactive
inhibition (Aspergillus niger): inactive
inhibition [7]: inactive
inhibition (Prunus dulcis): inactive
inhibition (Homo sapiens): inactive
inhibition (Saccharomyces bayanus): inactive

OC[C@H]1O[C@@H]2N=C(SCCCCCCCCCCCCCCCCSC3=N[C@H]4O[C@H](CO)[C@@H](O)[C@H](O)[C@H]4O3)O[C@@H]2[C@@H](O)[C@@H]1O
inhibition [1]: inactive
IC50 [2]: Not Active
inhibition (Helix pomatia): inactive
IC50 [3]: Not Active
inhibition [4]: inactive
inhibition (Saccharomyces cerevisiae): inactive
inhibition (Penicillium decumbens): inactive
inhibition [5]: inactive
inhibition [6]: inactive
inhibition (Aspergillus niger): inactive
inhibition [7]: inactive
inhibition (Prunus dulcis): inactive
inhibition (Homo sapiens): inactive
inhibition (Saccharomyces bayanus): inactive

COC(=O)CCCCCCCCCCCCCCCSC1=N[C@H]2O[C@H](CO)[C@@H](O)[C@H](O)[C@H]2O1
inhibition [1]: inactive
IC50 ([2]; read-out: IC50): 300 µM
inhibition (Helix pomatia): inactive
IC50 ([3]; read-out: IC50): 33 µM
inhibition [4]: inactive
inhibition (Saccharomyces cerevisiae): inactive
inhibition (Penicillium decumbens): inactive
inhibition [5]: inactive
inhibition [6]: inactive
inhibition (Aspergillus niger): inactive
inhibition [7]: inactive
inhibition (Prunus dulcis): inactive
inhibition (Homo sapiens): inactive
inhibition (Saccharomyces bayanus): inactive

OC[C@H]1O[C@@H]2N=C(SCCCCCCCCCCCCCCCCF)O[C@@H]2[C@@H](O)[C@@H]1O
inhibition [1]: inactive
IC50 ([2]; read-out: IC50): 27 µM
inhibition (Helix pomatia): inactive
IC50 ([3]; read-out: IC50): 3.9 µM
inhibition [4]: inactive
inhibition (Saccharomyces cerevisiae): inactive
inhibition (Penicillium decumbens): inactive
inhibition [5]: inactive
inhibition [6]: inactive
inhibition (Aspergillus niger): inactive
inhibition [7]: inactive
inhibition (Prunus dulcis): inactive
inhibition (Homo sapiens): inactive
inhibition (Saccharomyces bayanus): inactive
